Shown are actives, neighbours in structure and some others; about 2.5% of the full set was active somewhere.
mABHD4 FP = ABHD4 inhibitors, primary screen, biochemical, fluorescence polarization, mouse | (Lyso)-N-acylphosphatidylethanolamine lipase (Mus musculus), Q8VD66 | purified mABHD4, FP-Rh probe fluorescence polarization | inhibition, % at 8.92 µM | hit rate 0.54% among 370,000;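 active means inhibition exceeding the mean over every tested compound plus 3 SD, cut at about 30% in these data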
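Material: mouse ABHD4 enzyme, wild type; Benchmarks: S159A mutant high control, sample median low control; Buffer or medium: HEPES pH 7.0, NaCl, Pluronic buffer; Signal: fluorescence polarization; Read-out: percent inhibition of probe binding, normalized to plate controls; Timing: pre-incubation 45 min, probe exposure 60 min, at 25 °C; Dosing: 8.92 µM, single dose.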
SIAE inh = human SIAE inhibitors, primary screen, biochemical, fluorescence polarization, FP-Rh probe, 1536-well HTS; inhibition, % at 9.66 µM; hit rate 0.69% among 370,000; SIAE FP-Rh probe binding; AID 1053197, 2014; Sialate O-acetylesterase (Homo sapiens), Q9HAT2;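 active means inhibition above a cutoff: mean of compounds within the control limits plus 3 SD of those, cut at about 17% in these data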
HTRA1 inh = HTRA1 serine protease inhibitors, primary screen, biochemical, fluorescence polarization, HTS. Q92743. recombinant HTRA1, FP-rhodamine activity-based probe. inhibition, % at 5.96 µM. hit rate 0.5% among 340,000. AID 504803, 2011; in the data active means inhibition above about 36%
Target sequence (Q92743 whole entry, looked up): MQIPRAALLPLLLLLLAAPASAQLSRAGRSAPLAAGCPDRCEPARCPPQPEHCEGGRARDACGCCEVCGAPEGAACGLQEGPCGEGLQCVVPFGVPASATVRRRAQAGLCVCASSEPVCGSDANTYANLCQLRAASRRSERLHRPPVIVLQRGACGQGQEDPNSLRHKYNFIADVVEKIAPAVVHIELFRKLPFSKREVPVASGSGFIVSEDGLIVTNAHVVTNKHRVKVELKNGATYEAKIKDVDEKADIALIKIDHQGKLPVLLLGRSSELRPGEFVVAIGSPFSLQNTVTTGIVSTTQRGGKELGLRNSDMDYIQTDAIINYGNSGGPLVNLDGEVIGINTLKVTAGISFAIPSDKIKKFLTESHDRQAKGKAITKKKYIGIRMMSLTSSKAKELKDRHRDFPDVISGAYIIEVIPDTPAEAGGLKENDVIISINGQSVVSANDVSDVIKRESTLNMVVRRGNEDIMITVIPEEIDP
PRMT1 FP inh = PRMT1 methyltransferase inhibitors, primary screen, biochemical, fluorescence polarization; Protein arginine N-methyltransferase 1 (Homo sapiens), Q99873; recombinant PRMT1, activity-based probe fluorescence polarization; inhibition, % at 2.79 µM; hit rate 1.3% among 370,000;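 active means inhibition above about 21% made by adding two undisclosed values, limit read from the data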
TCR-CD3 inh = inhibitors of human TCR-CD3 interaction, primary screen, biochemical, fluorescence, TAMRA-labeled TCR probe | inhibition, % at 9.4 µM | hit rate 0.37% among 360,000 | AID 651800, 2012; in the data active means inhibition above about 19%;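 further: recombinant mutant TCR 2C K166C tagged with TAMRA read by polarization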
ABHD4 confirm = ABHD4 inhibitors, retest, confirmation, biochemical, fluorescence polarization, mouse; hit rate 55% among 1,800; shares compounds with mABHD4 FP; purified mABHD4, FP-Rh probe fluorescence polarization; inhibition, % at 8.92 µM;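 active means mean inhibition across replicates above the hit cutoff set in the primary screen, cut at about 30% in these data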
SIAE confirm = human SIAE inhibitors, retest, confirmation, biochemical, fluorescence polarization, FP-Rh probe, triplicate; inhibition, % at 9.66 µM; SIAE FP-Rh activity-based probe; shares compounds with SIAE inh; hit rate 13% among 2,300;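 active means mean inhibition of the replicates above the hit cutoff set in the primary screen, cut at about 17% in these data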;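 further: inhibitors lower polarization as more probe stays unbound to SIAE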
Of the large screens only hits and unclear results are named; the others gave an inactive call (follow-up assays come after a bar, where shown).

Cc1cc(C)nc(SCc2ccc(C(=O)N/N=C/c3cccc(O)c3O)cc2)n1	SIAE inh 43 | SIAE confirm inactive
C=CCN1C(=O)C(CC(=O)Nc2ccc(OC)cc2)N(Cc2ccco2)C1=S (centres undefined)	none
CC1C2(C)OC(=N)C(C#N)(C(C)O2)C1(C#N)C#N (centres undefined)	none (no result: mABHD4 FP, SIAE inh, PRMT1 FP inh, TCR-CD3 inh)
Nc1[nH]c(C(=O)c2ccc(Br)cc2)c(-c2ccc(Cl)cc2[N+](=O)[O-])c1C(=O)NCCc1c[nH]c2ccccc12	mABHD4 FP 40, SIAE inh 20 (no result: HTRA1 inh) | ABHD4 confirm inactive | SIAE confirm inactive
N#CC(=C1C=C(Br)C(=NO)C=C1Cl)c1ccc(Cl)cc1	SIAE inh 32.8 | SIAE confirm 50.3
O=C(O)c1ccc(N/N=C/c2ccc(-c3ccc(Cl)cc3Cl)o2)cc1	mABHD4 FP 57, SIAE inh 18 | ABHD4 confirm 67 | SIAE confirm 20
O=[N+]([O-])c1cc(/C=N/Nc2nc3ccccc3[nH]2)c(O)cc1O	mABHD4 FP 49, SIAE inh 23 (no result: HTRA1 inh) | ABHD4 confirm 72 | SIAE confirm 22
CN(c1ccccc1)S(=O)(=O)c1cccc(C(=O)NCCc2ccc(O)c(O)c2)c1	SIAE inh 17 | SIAE confirm inactive
CCOC(=O)Cc1cc(=O)c2c(=O)n(-c3ccccc3)[nH]c2[nH]1	mABHD4 FP 57, SIAE inh 18 | ABHD4 confirm inactive | SIAE confirm inactive
COc1ccc(C(=O)c2[nH]c(N)c(C(=O)NCCc3c[nH]c4ccccc34)c2-c2ccc(Cl)c(F)c2)cc1	mABHD4 FP 34, SIAE inh 21 (no result: HTRA1 inh) | ABHD4 confirm 37 | SIAE confirm inactive
COc1ccc(S[C@]2(C(=O)N3CCOCC3)CC(=O)N(c3ccc(C#N)cc3)[C@@H]2c2ccc(OC)cc2)cc1	none (no result: HTRA1 inh, TCR-CD3 inh)
NC(=O)NC(=O)CC1S/C(=N/N=C/c2ccccc2)NC1=O (centres undefined)	none
O=[N+]([O-])c1cccc(C=NNc2ccc3ccccc3n2)c1O	mABHD4 FP 37, SIAE inh 17 | ABHD4 confirm 37 | SIAE confirm inactive
Cc1cc(C)cc(NC(=O)NCCCN2CCN(c3ccc(F)cc3)CC2)c1	none (no result: HTRA1 inh, TCR-CD3 inh)
CC(C)N1C(=O)CC(Nc2ccc(N3CCOCC3)cc2)C1=O (centres undefined)	mABHD4 FP 33, SIAE inh 21 | ABHD4 confirm 42 | SIAE confirm inactive
COC(=O)c1ccc(Cn2ccc3ccc(-c4ccc5ccn(C(=O)c6ccccc6)c5c4)cc32)cc1	none (no result: HTRA1 inh, TCR-CD3 inh)
C=C1[C@@H]2CC[C@H]3[C@]4(C)[C@@H](O)CC[C@@](C)(C(=O)OC)[C@H]4C[C@H](O)[C@]3(C2)[C@H]1O	none (no result: HTRA1 inh, TCR-CD3 inh)
COC(=O)Cc1csc(Nc2ccc(F)c(Cl)c2)n1	mABHD4 FP 36, SIAE inh 22 | ABHD4 confirm inactive | SIAE confirm inactive
O=C(CCCl)Nc1nc2c(s1)CCc1ccccc1-2	none
COc1ccc(C(=O)Nc2ccc(OCc3ccccc3)cc2)cc1[N+](=O)[O-]	none
N#Cc1ccccc1Sc1ccccc1N	none (no result: mABHD4 FP, SIAE inh, PRMT1 FP inh, TCR-CD3 inh)
COC(=O)c1c(Cl)c2n3ccccc3c(C)c(-c3ccccc3)c-2c1C(=O)OC	mABHD4 FP 44, SIAE inh 21, PRMT1 FP inh 34 | ABHD4 confirm inactive | SIAE confirm inactive
Cc1n[nH]c(C)c1S(=O)(=O)NCCc1ccccc1F	none (no result: HTRA1 inh, TCR-CD3 inh)
O=C(/C=C/c1ccccc1)c1ccc(NC2=NCCCS2)cc1	none
COC(=O)[C@@]12CCCCC3=C1N(CCC3)C(=O)[C@H]2CC(=O)N1CCN(C(=O)C2CC2)CC1	none (no result: HTRA1 inh, TCR-CD3 inh)
COc1ccc(C2CCC3(CCC(=O)N3CCOC(=O)NCc3ccc(Cl)cc3)CC2)cc1 (centres undefined)	none (no result: HTRA1 inh, TCR-CD3 inh)
O=C(NCC1(N2CCOCC2)CCCCC1)c1ccc(S(=O)(=O)Nc2ccccc2F)cc1	none
C/C(=N/Nc1ccc(C(=O)O)cc1)c1ccc2c(c1)Nc1ccccc1S2	mABHD4 FP 56, SIAE inh 17 | ABHD4 confirm 81 | SIAE confirm 28

Screens as filed in PubChem.
